The source of these data is ChEMBL document CHEMBL3407343, “Functionalized tetrahydro-1H-pyrido[4,3-b]indoles: a novel chemotype with Sirtuin 2 inhibitory activity” (Eur J Med Chem, 2015).

Series [1] concerns the target T1, NAD-dependent protein deacetylase sirtuin-1 (Homo sapiens) (UniProt Q96EB6).
T1 sequence (whole entry): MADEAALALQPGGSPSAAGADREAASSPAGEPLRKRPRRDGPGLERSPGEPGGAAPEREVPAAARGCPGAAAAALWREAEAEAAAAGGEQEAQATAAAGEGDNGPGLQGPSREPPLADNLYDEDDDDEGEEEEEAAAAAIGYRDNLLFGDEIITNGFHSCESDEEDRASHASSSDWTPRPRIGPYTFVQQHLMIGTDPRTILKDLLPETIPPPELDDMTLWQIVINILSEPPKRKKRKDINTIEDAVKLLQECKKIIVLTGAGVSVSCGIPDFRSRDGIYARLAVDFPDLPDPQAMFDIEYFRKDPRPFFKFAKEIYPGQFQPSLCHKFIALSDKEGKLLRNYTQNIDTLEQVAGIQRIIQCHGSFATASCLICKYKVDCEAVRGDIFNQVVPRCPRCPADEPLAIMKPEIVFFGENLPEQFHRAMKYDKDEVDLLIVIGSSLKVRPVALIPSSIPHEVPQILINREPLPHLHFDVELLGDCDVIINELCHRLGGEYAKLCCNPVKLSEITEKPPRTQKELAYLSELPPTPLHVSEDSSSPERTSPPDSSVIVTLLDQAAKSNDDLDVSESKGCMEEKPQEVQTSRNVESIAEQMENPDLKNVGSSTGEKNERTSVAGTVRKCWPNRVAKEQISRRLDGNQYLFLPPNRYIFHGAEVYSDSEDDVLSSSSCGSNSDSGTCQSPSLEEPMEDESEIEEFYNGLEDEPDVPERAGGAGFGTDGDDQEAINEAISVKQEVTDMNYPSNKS
Put plainly: Inhibition of human recombinant SIRT1 assessed as deacetylation of N-acetyl lysine residue in p53 (317 to 320) at 10 uM after 30 mins by luciferase-mediated luminescence assay relative to control. The gist of the method: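 Recombinant human SIRT1 at 0.1 unit/well, with the enzyme amount chosen from the mid-linear range of a signal-to-noise titration, in Sirt-Glo buffer. Serially diluted inhibitor in DMSO covers a 10^3-fold range, with 2.5% DMSO final. The single-point screen is at a fixed 10 µM. Enzyme and inhibitor were agitated 30 min at 25 °C, then Sirt-Glo reagent added and shaken another 30 min at 25 °C before luminescence was read. Activity is % of the enzyme-only control after blank subtraction. IC50 comes from a sigmoidal fit of % activity against log concentration, run in triplicate across ≥2 independent experiments.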

For series [2], the target named is T2, NAD-dependent protein deacetylase sirtuin-1 (Homo sapiens, UniProt Q96EB6).
T2 sequence (Q96EB6 whole entry): T1 sequence (whole entry)
Put plainly: Inhibition of human recombinant SIRT1 assessed as deacetylation of N-acetyl lysine residue in p53 (317 to 320) after 30 mins by luciferase-mediated luminescence assay.

The target of series [3] is T3, NAD-dependent protein deacetylase sirtuin-2 (Homo sapiens, UniProt Q8IXJ6).
T3 sequence (Q8IXJ6 whole entry): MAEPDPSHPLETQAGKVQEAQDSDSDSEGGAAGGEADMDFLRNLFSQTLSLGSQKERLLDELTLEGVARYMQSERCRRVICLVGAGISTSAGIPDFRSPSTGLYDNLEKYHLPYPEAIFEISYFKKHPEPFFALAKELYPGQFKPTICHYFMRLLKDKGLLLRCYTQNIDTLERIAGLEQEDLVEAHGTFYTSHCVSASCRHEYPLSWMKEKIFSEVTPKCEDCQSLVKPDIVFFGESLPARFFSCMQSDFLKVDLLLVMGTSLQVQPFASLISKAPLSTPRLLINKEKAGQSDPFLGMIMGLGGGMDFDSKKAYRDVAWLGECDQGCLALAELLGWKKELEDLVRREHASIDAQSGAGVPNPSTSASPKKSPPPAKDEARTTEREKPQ
As to the kind of experiment: Inhibition of human recombinant SIRT2 assessed as deacetylation of N-acetyl lysine residue in p53 (317 to 320) after 30 mins by luciferase-mediated luminescence assay.

For series [4], the species on record is Homo sapiens. Put plainly: Inhibition of protease (unknown origin) using deacetylated peptide as substrate assessed as luminescence at 10 uM after 30 mins relative to control. Further details: scale not given: the % may be the effect or the level left. The procedure, abridged: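 Counter-screen without sirtuin: compound from DMSO stock diluted in Sirt-Glo buffer, then Sirt-Glo reagent added carrying non-acetylated control peptide. DMSO was 2.5% v/v. Mixed by shaking 30 min at 25 °C, then luminescence read. Result is % of control (peptide plus reagent in vehicle) after subtracting the vehicle-only blank.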

Series [5] in a line: Self-aggregation of the compound in PBS assessed as derived light scattering count rate at 10 uM at pH 7.4 (reference value: 15.5 +/- 0.4 kilocount/sec). Conditions: buffer, pH 7.4, 10 µM. Format: physicochemical.
Series [6] in a line: Self-aggregation of the compound in PBS assessed as derived light scattering count rate at 1 uM at pH 7.4 (reference value: 15.5 +/- 0.4 kilocount/sec). Format: physicochemical. Conditions: buffer, pH 7.4, 1 µM.
A short description of series [7]: Solubility of the compound in phosphate buffer at pH 7.4 at 25 degC by turbimetric method. Format: physicochemical. The gist of the method: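 Turbidimetric solubility. Compound from DMSO stock was added to phosphate buffer pH 7.4 at 1–50 µM final, with 1% v/v DMSO. Plate shaken 30 min at 25 °C and absorbance read at 620 nm. Solubility is assigned to the concentration range where absorbance rises two-fold or more, from 3 separate determinations.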

For series [8], the species on record is Homo sapiens. Put plainly: Selectivity ratio of IC50 for human recombinant SIRT1 to IC50 for human recombinant SIRT2.
A short description of series [9]: Self-aggregation of the compound in PBS assessed as derived light scattering count rate at 250 uM at pH 7.4 (reference value: 15.5 +/- 0.4 kilocount/sec). Format: physicochemical. Conditions: buffer, pH 7.4, 250 µM.
Series [10] in a line: Self-aggregation activity of the compound in PBS assessed as derived light scattering count rate at 25 uM at pH 7.4 (reference value: 15.5 +/- 0.4 kilocount/sec). Format: physicochemical. Conditions: buffer, pH 7.4, 25 µM.
A short description of series [11]: Cytotoxicity against human IMR90 cells assessed as cell viability after 72 hrs by MTS assay. The class given is cell-based. Conditions: IMR-90, 72 h. (Formazan colour is commonly taken as a measure of viable cells.)

In brackets after ≈: the same amount, converted by molar mass. Activity calls are given as the source filed them. The rule behind the calls is not given here.

A word on the inhibition: it is how much of the control response was suppressed. The term IC50 denotes the concentration needed to halve the response being measured. In general, solubility (kinetic) refers to the concentration staying in solution when a stock, usually in DMSO, is diluted into the medium. In the case of `CCCCCCCCn1c2c(c3cc(-c4cccc(C)c4)ccc31)CN(C(C)C)CC2`, the inhibition in [1] was determined as 2.4%. Further, the IC50 in series [2] is 26 µM; in series [3] it was 11.2 µM. In addition, the Activity stood at 100% in the series filed under Homo sapiens [4], 558 kC/sec in [5] and 27 kC/sec in series [6]. The kinetic solubility in series [7] is 1.6 µM (≈ 0.667 µg/mL).
For `CCCCCCCCn1c2c(c3cc(-c4cnc(N)nc4)ccc31)CNCC2`, the inhibition in series [1] turned out to be 2.4%. Besides, the IC50 stood at 38 µM in series [2] and 11.8 µM in series [3]. The results for the Activity (in the series listed under Homo sapiens [4]; in series [5]; in series [6]) were 96.3%, 137 kC/sec and 16.1 kC/sec, respectively. The compound further gave a kinetic solubility in [7] of 6.3 µM (≈ 2.38 µg/mL).
In the case of `CC(C)=CCn1c2c(c3cc(-c4cccc(C)c4)ccc31)CN(Cc1ccc(O)cc1)CC2`, the inhibition result in series [1] was “inactive”.
Still for that read-out and setting: for `CCCCCCCCn1c2c(c3cc(-c4cnc(N)nc4)ccc31)CN(CC)CC2` the value was “inactive”.
Regarding `Cc1cccc(-c2ccc3[nH]c4c(c3c2)CN(C)CC4)c1`, the IC50 in series [3] was found to be 83 µM.
Regarding `CCCCCCCCn1c2c(c3cc(-c4cnc(N)nc4)ccc31)CN(CCO)CC2`, the inhibition entry in [1] was “inactive”.
In the case of `CCCCn1c2c(c3cc(-c4cccc(C)c4)ccc31)CNCC2`, the inhibition entry in series [1] is “inactive”. For the same compound, in [3], the half-maximal inhibitory concentration (IC50) worked out at 96 µM.
In the case of `CCCCCCCCn1c2c(c3cc(F)ccc31)CN(Cc1ccc(O)cc1)CC2`, the inhibition entry in series [1] is “inactive”.
With `CCCCn1c2c(c3cc(-c4cnc(N)nc4)ccc31)CNCC2`, the inhibition entry in series [1] was “inactive”. Also, the IC50 in [3] is greater than 100 µM.
For the compound `CCCCCCCCn1c2c(c3cc(-c4ccnc(F)c4)ccc31)CNCC2`, in series [1], the inhibition came to 1.1%.
Regarding `CCCCCCCCn1c2c(c3cc(-c4cccc(C)c4)ccc31)CNCC2`, the inhibition in series [1] turned out to be 5.1%. Besides, the IC50 in series [2] was determined as 20 µM; in [3], 10.1 µM. In the series listed under Homo sapiens [8], the Ratio IC50 came out at 2.
On to `CCCCCCCCn1c2c(c3cc(-c4ccnc(F)c4)ccc31)CN(C(N)=O)CC2`, for which, in series [1], the inhibition entry is “inactive”.
In the case of `CN1CCc2[nH]c3ccc(-c4cnc(N)nc4)cc3c2C1`, the IC50 in [3] was greater than 250 µM.
For `CCCCCCCCn1c2c(c3cc(-c4cnc(N)nc4)ccc31)CN(C(=O)OCC)CC2`, in series [1], the inhibition result is “inactive”.
Consider `CCCCCCCCn1c2c(c3cc(-c4cnc(N)nc4)ccc31)CN(C(C)C)CC2`, for which the inhibition in [1] stood at 15.3%. Moreover, the IC50 in series [2] came out at 56 µM; in series [3] it was 20 µM. The Activity stood at 137 kC/sec in [5] and 16.8 kC/sec in series [6].
Take `CCCCCCCCn1c2c(c3cc(-c4cnc(N)nc4)ccc31)CN(S(C)(=O)=O)CC2`: the inhibition entry in series [1] is “inactive”.
Regarding `CCCCCCCCn1c2c(c3cc(-c4cnc(N)nc4)ccc31)CN(C)CC2`, in [1], the inhibition entry is “inactive”. The IC50 is greater than 100 µM in [2] and 17.9 µM in [3]. Besides, the Activity in the series filed under Homo sapiens [4] was found to be 98.7%; in series [5] it was 24 kC/sec; in series [6], 15.8 kC/sec.
Consider `CCCCCCCCn1c2c(c3cc(-c4ccc(S(C)(=O)=O)cc4)ccc31)CN(C)CC2`, for which, in series [1], the inhibition amounted to 12.8%. Also, the IC50 in [2] was greater than 250 µM; in [3], 6 µM. Moreover, the values for the Activity (in the series filed under Homo sapiens [4]; in [5]; in series [6]) were 97.8%, 130.7 kC/sec and 17 kC/sec, respectively. Besides, in the series listed under Homo sapiens [8], the Ratio IC50 was greater than 40. Moreover, the kinetic solubility in [7] stood at 3.1 µM (≈ 1.4 µg/mL).
For the compound `CCCCCCCCn1c2c(c3cc(-c4cccc(C)c4)ccc31)CN(C(=O)OCC)CC2`, the inhibition entry in series [1] was “inactive”.
Take `CN1CCc2[nH]c3ccc(-c4ccc(S(C)(=O)=O)cc4)cc3c2C1`: the half-maximal inhibitory concentration (IC50) in series [3] was greater than 250 µM.
With `CCCCCCCCn1c2c(c3cc(-c4cccc(C)c4)ccc31)CN(C)CC2`, the inhibition in series [1] was found to be 66.4%. The IC50 is 21 µM in series [2] and 6.2 µM in series [3]. Further, the Activity in the series listed under Homo sapiens [4] is 98.6%; in series [5], 178 kC/sec; in series [6], 17.9 kC/sec. In series [7], this compound registered a kinetic solubility of 3.1 µM (≈ 1.2 µg/mL).
Consider `CCCCCCCCn1c2c(c3cc(-c4cccc(C)c4)ccc31)CN(C(N)=O)CC2`, for which, in [1], the inhibition entry is “inactive”. The IC50 is greater than 100 µM in series [2] and 7.8 µM in [3]. Further, the Activity in the series filed under Homo sapiens [4] is 97.1%; in [5] it was 541 kC/sec; in [6] it was 19 kC/sec.
For `Cc1cccc(-c2ccc3[nH]c4c(c3c2)CNCC4)c1`, the IC50 in series [3] came out at 100 µM.
Consider `CCCCCCCCn1c2c(c3cc(-c4cccc(C)c4)ccc31)CN(Cc1ccc(O)cc1)CC2`, for which the inhibition result in [1] is “inactive”.
For the compound `O=C(OCc1ccccc1)c1ccccc1` [BENZYL BENZOATE], the Activity in [9] amounted to 1148 kC/sec; in series [10], 76 kC/sec.
As to `CCCCCCCCn1c2c(c3cc(-c4cccc(C)c4)ccc31)CN(Cc1ccccc1)CC2`, the inhibition in series [1] is less than 5%. For the same compound, the figures for the half-maximal inhibitory concentration (IC50) in series [2] and in series [3] were greater than 100 µM and 8.2 µM, respectively. Also, the Activity in the series filed under Homo sapiens [4] came out at 99%; in series [5] it was 769 kC/sec; in [6], 32 kC/sec.
Turning to `CCCCCCCCn1c2c(c3cc(-c4ccc(S(C)(=O)=O)cc4)ccc31)CN(C(N)=O)CC2`, in [1], the inhibition worked out at 51.8%. The IC50 in [2] amounted to 28 µM; in [3] it was 4 µM; in series [11], 14.5 µM. The Activity worked out at 98.6% in the series listed under Homo sapiens [4], 29 kC/sec in series [5] and 15.6 kC/sec in series [6]. The solubility (kinetic) in series [7] worked out at 1.6 µM (≈ 0.771 µg/mL).
As for `CCCCCCCCn1c2c(c3cc(-c4cnc(N)nc4)ccc31)CN(C(N)=O)CC2`, the inhibition result in series [1] is “inactive”. Moreover, the IC50 in [2] was determined as 63 µM; in series [3], 14 µM.
As to `CCCCCCCCn1c2c(c3cc(F)ccc31)CN(C)CC2`, the inhibition result in series [1] is “inactive”.
For the compound `CCCCn1c2c(c3cc(-c4ccc(S(C)(=O)=O)cc4)ccc31)CNCC2`, in series [1], the inhibition result was “inactive”. Further, the IC50 in series [3] was 20 µM. Moreover, in the series listed under Homo sapiens [4], the Activity amounted to 98.6%.
